Test results published in ChEMBL document CHEMBL4422642, “Antiproliferative and Antimigratory Effects of a Novel YAP-TEAD Interaction Inhibitor Identified Using in Silico Molecular Docking” (J Med Chem, 2019).
Calls of active or inactive are those of the source. No cut-off for these calls is given here.

Key:
[1] = target: T1, Transcriptional enhancer factor TEF-1 (Homo sapiens, UniProt P28347); assay: Inhibition of Gal4-fused TEAD1 (unknown origin) interaction with YAP expressed in human HeLa cells assessed as basal transcriptional activity level after 6 hrs by nanoluciferase reporter gene assay; assay type: cell-based
Rattus norvegicus [2] = organism: Rattus norvegicus; assay: Inhibition of TEAD in rat VSMC assessed as reduction in THBS m-RNA expression at 60 uM by RT-qPCR analysis
In short: (§1)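 Rat aortic VSMCs (male Sprague-Dawley, 10% FCS/DMEM) were treated with 60 μM compound for 6 h; n = 3. Total RNA was reverse-transcribed with random primers and quantified by SYBR Green qPCR. Data were normalized to nonstimulated controls.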

Rattus norvegicus [3] = organism: Rattus norvegicus; assay: Inhibition of TEAD in rat VSMC assessed as reduction in CCN1 protein expression up to 60 uM by Western blot analysis
In short: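 VSMCs were treated with compound over a concentration range for 16 h; n = 4. CCN1 protein in total cell lysates was measured by Western blot with GAPDH probed alongside.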

[4] = target: T1, Transcriptional enhancer factor TEF-1; assay: Binding affinity to TEAD1 (194 to 411 residues) (unknown origin) by NMR analysis
In short: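 STD NMR at 700 MHz in PBS pH 7.4 containing 60% D2O, with about 20 μM TEAD1 and 2 mM compound. Saturation time 7 s; on-resonance 0.85 ppm, off-resonance −28 ppm; eight scans. Blank runs without protein or ligand were included.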

VSMC [5] = assay: Antiproliferative activity against rat VSMC assessed as reduction in EdU incorporation after 18 hrs by Hoechst 33342 staining-based fluorescence assay; assay type: functional, cell-based
[6] = Inhibition of TEAD (unknown origin) expressed in human HeLa cells after 6 hrs by nanoluciferase reporter gene assay; assay type: cell-based
In short: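 HeLa cells stably transduced with a lentiviral 8×TEAD-element secreted nanoluciferase reporter were seeded at 2 × 10^4 cells/well and grown 48 h. They were washed and treated with compound for 2 h, washed again and re-treated for 4 h. Secreted nanoluciferase in the conditioned medium was assayed with NanoGlo; n = 3.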

HeLa [7] = assay: Antiproliferative activity against human HeLa cells assessed as reduction in EdU incorporation after 24 hrs by Hoechst 33342 staining-based fluorescence assay; assay type: functional, cell-based
In short: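 Click-iT EdU assay. Cells were treated with compound for 24 h total, with 10 μM EdU present for the final labeling period. Cells were then fixed in 4% formaldehyde, stained for EdU and counterstained with Hoechst 33342 for 20 min. EdU-positive nuclei were counted in at least three fields per well; n = 4.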

Rattus norvegicus [8] = organism: Rattus norvegicus; assay: Inhibition of TEAD in rat VSMC assessed as reduction in CTGF m-RNA expression at 60 uM by RT-qPCR analysis; in short: as §1
VSMC [9] = assay: Inhibition of GAPDH m-RNA expression in rat VSMC at 60 uM by RT-qPCR analysis; assay type: functional, cell-based; in short: as §1
VSMC [10] = assay: Antiproliferative activity against human VSMC assessed as reduction in EdU incorporation after 18 hrs by Hoechst 33342 staining-based fluorescence assay; assay type: functional, cell-based
Rattus norvegicus [11] = organism: Rattus norvegicus; assay: Inhibition of TEAD in rat VSMC assessed as reduction in PAI1 m-RNA expression at 60 uM by RT-qPCR analysis; in short: as §1
HeLa [12] = assay: Antimigratory activity in human HeLa cells at 40 to 80 uM incubated for overnight followed by media replacement and measured every hour for 24 hrs by phase contrast microscopic analysis; assay type: functional, cell-based
In short: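 IncuCyte real-time scratch wound assay. Cells were seeded in 96-well plates and grown 36 h, then pretreated overnight with compound. Wells were scratched and the medium was replaced with compound-containing medium. Phase-contrast images of the wound were taken hourly for 24 h and relative wound confluence was calculated; n = 4.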

Rattus norvegicus [13] = organism: Rattus norvegicus; assay: Inhibition of TEAD in rat VSMC assessed as reduction in MAYDM m-RNA expression at 60 uM by RT-qPCR analysis; in short: as §1
[14] = target: Transcriptional enhancer factor TEF-3 (Homo sapiens, UniProt Q15561); assay: Inhibition of Gal4-fused TEAD4 (unknown origin) interaction with YAP expressed in human HeLa cells assessed as basal transcriptional activity level after 6 hrs by nanoluciferase reporter gene assay; assay type: cell-based
Transcriptional enhancer factor TEF-3, sequence (Q15561 whole entry, the tested form may be a part): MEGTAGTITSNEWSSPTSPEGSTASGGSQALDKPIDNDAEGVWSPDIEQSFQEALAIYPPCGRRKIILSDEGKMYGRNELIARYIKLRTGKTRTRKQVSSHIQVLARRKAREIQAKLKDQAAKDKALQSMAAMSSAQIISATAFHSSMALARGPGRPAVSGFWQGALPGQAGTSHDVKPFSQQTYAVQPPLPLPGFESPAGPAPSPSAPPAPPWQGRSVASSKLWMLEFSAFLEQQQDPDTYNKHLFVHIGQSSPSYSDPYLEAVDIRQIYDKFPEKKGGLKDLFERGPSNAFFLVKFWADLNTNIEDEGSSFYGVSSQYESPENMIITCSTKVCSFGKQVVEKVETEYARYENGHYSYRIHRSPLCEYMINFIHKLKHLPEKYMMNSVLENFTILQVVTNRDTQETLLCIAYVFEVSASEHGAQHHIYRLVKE

T1 sequence (P28347 whole entry, the tested form may be a part): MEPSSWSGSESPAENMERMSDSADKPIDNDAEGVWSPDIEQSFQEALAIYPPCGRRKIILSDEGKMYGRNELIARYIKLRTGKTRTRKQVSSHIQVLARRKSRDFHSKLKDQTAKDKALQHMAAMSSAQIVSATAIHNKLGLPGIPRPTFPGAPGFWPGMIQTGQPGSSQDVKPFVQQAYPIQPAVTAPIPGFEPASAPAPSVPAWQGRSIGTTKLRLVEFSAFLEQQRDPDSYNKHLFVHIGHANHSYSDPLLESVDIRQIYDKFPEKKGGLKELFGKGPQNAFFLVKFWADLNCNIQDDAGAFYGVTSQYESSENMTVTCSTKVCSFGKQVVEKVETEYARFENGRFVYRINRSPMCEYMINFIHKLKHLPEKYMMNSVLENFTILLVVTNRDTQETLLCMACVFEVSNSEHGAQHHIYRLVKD

Which IC50 [1] does the source give for `Cc1ccc2c(c1)c1c3n2CCNC3CCC1` (stereo not given) [PIRLINDOLE] here?
The IC50 was 40 µM.

What about the inhibition (Rattus norvegicus [2]) of the same compound?
The inhibition was “Active”.

What about the inhibition (Rattus norvegicus [3]) of the same compound?
Its inhibition is “Active”.

And the Activity [4]?
Its Activity is “Active”.

And the Activity (VSMC [5])?
The Activity was “Dose-dependent effect”.

And the EC50 (VSMC [5])?
Its EC50 is 10 µM.

And the IC50 [6]?
The IC50 was 70 µM.

What about the Activity (HeLa [7]) of the same compound?
Its Activity is “Dose-dependent effect”.

And the inhibition (Rattus norvegicus [8])?
The inhibition was “Active”.

What about the inhibition (VSMC [9]) of the same compound?
Its inhibition is “inactive”.

And the EC50 (VSMC [10])?
Its EC50 is 1.5 µM.

What about the inhibition (Rattus norvegicus [11]) of the same compound?
The inhibition was “Active”.

And the Activity (HeLa [12])?
The Activity was “Active”.

And the inhibition (Rattus norvegicus [13])?
Its inhibition is “Active”.

What about the IC50 [14] of the same compound?
The IC50 was 36 µM.
